For twelve compounds, IC50, EC50 and Activity results are on record in ChEMBL document CHEMBL3297684, “Discovery of biarylaminoquinazolines as novel tubulin polymerization inhibitors” (J Med Chem, 2014).

The target of experiment [1] is Epidermal growth factor receptor (Homo sapiens, UniProt P00533). Kind of experiment: Inhibition of EGFR (unknown origin) assessed as incorporation of [32P] gamma-ATP in to myelin basic protein after 30 mins by autoradiographic analysis.
For experiment [2], the target named is Fibroblast growth factor receptor 1 (Homo sapiens, UniProt P11362). As to the kind of experiment: Inhibition of FGFR1 (unknown origin) assessed as incorporation of [32P] gamma-ATP in to myelin basic protein after 30 mins by autoradiographic analysis.
Experiment [3] addresses Tyrosine-protein kinase ABL1 (Homo sapiens, UniProt P00519). Kind of experiment: Inhibition of Abl1 (unknown origin) assessed as incorporation of [32P] gamma-ATP in to myelin basic protein after 30 mins by autoradiographic analysis.
For experiment [4], the target named is Proto-oncogene tyrosine-protein kinase Src (Homo sapiens, UniProt P12931). Kind of experiment: Inhibition of Src (unknown origin) assessed as incorporation of [32P] gamma-ATP in to myelin basic protein after 30 mins by autoradiographic analysis.
The next experiment addresses Tubulin (Bos taurus, UniProt Q6B856+Q862L2+Q862F3). Kind of experiment: Inhibition of bovine brain tubulin polymerization after 20 mins by turbidimetry analysis. In a few lines:
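Electrophoretically homogeneous bovine brain tubulin at 10 μM (1.0 mg/mL) in 0.8 M monosodium glutamate, pH 6.6, with compound in 4% (v/v) DMSO. Preincubated 15 min at 30 °C without GTP, then chilled; 0.4 mM GTP added at 0 °C. Temperature raised to 30 °C and turbidity followed at 350 nm.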

The nature of experiment [5]: Cytotoxicity against human OVCAR8 cells assessed as inhibition of cell proliferation by SRB assay. Type of experiment: functional, cell-based. The note with it: OVCAR-8. In a few lines: (§1)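 Cell protein measured with sulforhodamine B. NCI/ADR-RES is isogenic with OVCAR-8 but overexpresses P-gp. Values are mean SD of at least three independent experiments.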
The subject of another experiment is A-431. As to the kind of experiment: Cytotoxicity against human A431 cells assessed as reduction in cell viability after 68 hrs by MTT assay. Type of experiment: functional, cell-based. The note with it: A-431, 68 h.
Experiment [6] can be described thus: Cytotoxicity against human NCI-ADR-RES cells assessed as inhibition of cell proliferation by SRB assay. Type of experiment: functional, cell-based. In a few lines:
as §1

The nature of experiment [7]: Cell cycle arrest in human OVCAR8 cells assessed as increase in number of cells at G2/M phase at 1 uM after 30 mins by flow cytometry. The experiment is classed as functional, cell-based. The note with it: OVCAR-8, in the assay text read “after 24 hrs” for “after 30 mins”. In a few lines: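 OVCAR-8 cells grown in DMEM with 10% heat-inactivated FBS plus penicillin/streptomycin, 37 °C, 5% CO2. Exposed 24 h to 1 μM compound or drug-free medium. Fixed in 70% cold ethanol, RNase-treated (100 μg/mL, 30 min, 37 °C), stained with propidium iodide (100 μg/mL, 30 min, room temperature). 10 000 events per sample read by flow cytometry for G2/M fraction.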

Activity calls are given as the source filed them. The rule behind the calls is not given here.

Sequence of Tyrosine-protein kinase ABL1 (P00519 whole entry): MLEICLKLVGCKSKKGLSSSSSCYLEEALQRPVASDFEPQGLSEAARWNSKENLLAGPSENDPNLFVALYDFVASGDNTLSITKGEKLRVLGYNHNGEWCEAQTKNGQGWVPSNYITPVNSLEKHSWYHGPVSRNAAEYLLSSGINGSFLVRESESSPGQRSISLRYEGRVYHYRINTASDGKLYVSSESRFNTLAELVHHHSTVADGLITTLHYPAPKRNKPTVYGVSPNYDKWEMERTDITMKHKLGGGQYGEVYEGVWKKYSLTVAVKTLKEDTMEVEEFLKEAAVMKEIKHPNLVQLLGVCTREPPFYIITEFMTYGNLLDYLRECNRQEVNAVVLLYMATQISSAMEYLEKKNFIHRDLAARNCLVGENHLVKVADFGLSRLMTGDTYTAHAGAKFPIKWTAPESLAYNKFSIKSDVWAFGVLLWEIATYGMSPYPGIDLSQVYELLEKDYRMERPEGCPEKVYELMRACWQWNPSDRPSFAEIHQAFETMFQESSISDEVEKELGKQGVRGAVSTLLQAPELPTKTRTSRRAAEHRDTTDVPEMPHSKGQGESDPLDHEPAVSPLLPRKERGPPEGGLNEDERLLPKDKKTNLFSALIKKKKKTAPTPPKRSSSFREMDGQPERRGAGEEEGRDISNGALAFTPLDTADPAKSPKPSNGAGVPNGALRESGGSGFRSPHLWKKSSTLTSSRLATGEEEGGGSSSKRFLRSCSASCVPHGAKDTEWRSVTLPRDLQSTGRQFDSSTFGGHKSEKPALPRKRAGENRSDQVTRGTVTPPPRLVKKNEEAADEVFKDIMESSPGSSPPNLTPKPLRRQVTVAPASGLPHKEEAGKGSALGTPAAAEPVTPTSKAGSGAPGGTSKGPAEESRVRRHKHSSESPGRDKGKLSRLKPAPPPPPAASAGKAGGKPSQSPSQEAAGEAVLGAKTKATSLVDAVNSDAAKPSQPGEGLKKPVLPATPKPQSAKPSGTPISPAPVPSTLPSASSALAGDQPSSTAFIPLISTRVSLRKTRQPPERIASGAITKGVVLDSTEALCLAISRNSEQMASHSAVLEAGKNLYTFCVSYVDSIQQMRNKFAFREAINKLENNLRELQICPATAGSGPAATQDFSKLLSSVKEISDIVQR
Sequence of Proto-oncogene tyrosine-protein kinase Src (P12931 2-536 limits assumed): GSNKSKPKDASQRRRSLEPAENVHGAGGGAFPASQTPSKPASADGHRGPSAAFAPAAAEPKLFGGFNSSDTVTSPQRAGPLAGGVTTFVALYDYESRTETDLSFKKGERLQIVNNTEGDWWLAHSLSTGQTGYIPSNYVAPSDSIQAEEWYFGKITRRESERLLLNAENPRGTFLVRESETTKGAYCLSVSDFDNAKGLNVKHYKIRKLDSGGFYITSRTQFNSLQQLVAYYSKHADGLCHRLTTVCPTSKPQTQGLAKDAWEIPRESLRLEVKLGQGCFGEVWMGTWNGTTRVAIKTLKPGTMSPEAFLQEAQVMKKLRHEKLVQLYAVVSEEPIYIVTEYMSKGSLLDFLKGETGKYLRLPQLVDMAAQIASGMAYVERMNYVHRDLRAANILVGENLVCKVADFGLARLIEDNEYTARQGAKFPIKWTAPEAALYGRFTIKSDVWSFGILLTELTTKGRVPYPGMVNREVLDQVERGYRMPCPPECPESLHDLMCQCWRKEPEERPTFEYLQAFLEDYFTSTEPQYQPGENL
Sequence of Fibroblast growth factor receptor 1 (P11362 whole entry): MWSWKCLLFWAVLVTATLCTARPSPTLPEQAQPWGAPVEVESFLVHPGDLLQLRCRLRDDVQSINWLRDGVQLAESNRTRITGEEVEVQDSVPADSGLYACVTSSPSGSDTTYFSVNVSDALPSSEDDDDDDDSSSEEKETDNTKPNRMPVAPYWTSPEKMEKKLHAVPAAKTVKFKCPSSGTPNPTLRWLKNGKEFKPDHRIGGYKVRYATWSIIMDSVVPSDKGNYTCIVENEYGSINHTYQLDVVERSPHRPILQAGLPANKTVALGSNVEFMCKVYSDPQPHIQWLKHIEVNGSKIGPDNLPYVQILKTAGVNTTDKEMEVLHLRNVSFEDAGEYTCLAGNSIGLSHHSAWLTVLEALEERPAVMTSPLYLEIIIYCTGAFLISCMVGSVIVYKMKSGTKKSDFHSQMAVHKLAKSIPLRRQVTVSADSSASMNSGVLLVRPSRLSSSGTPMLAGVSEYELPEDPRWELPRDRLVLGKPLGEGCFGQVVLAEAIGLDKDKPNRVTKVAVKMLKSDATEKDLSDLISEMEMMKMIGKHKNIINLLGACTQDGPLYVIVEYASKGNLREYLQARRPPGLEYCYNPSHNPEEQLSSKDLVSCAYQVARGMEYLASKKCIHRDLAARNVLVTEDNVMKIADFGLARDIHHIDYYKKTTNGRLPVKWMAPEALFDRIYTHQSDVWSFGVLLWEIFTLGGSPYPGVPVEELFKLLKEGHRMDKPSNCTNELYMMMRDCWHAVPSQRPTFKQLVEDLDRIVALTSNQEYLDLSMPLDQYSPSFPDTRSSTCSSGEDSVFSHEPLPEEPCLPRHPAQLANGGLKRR
Sequence of Epidermal growth factor receptor (P00533 whole entry): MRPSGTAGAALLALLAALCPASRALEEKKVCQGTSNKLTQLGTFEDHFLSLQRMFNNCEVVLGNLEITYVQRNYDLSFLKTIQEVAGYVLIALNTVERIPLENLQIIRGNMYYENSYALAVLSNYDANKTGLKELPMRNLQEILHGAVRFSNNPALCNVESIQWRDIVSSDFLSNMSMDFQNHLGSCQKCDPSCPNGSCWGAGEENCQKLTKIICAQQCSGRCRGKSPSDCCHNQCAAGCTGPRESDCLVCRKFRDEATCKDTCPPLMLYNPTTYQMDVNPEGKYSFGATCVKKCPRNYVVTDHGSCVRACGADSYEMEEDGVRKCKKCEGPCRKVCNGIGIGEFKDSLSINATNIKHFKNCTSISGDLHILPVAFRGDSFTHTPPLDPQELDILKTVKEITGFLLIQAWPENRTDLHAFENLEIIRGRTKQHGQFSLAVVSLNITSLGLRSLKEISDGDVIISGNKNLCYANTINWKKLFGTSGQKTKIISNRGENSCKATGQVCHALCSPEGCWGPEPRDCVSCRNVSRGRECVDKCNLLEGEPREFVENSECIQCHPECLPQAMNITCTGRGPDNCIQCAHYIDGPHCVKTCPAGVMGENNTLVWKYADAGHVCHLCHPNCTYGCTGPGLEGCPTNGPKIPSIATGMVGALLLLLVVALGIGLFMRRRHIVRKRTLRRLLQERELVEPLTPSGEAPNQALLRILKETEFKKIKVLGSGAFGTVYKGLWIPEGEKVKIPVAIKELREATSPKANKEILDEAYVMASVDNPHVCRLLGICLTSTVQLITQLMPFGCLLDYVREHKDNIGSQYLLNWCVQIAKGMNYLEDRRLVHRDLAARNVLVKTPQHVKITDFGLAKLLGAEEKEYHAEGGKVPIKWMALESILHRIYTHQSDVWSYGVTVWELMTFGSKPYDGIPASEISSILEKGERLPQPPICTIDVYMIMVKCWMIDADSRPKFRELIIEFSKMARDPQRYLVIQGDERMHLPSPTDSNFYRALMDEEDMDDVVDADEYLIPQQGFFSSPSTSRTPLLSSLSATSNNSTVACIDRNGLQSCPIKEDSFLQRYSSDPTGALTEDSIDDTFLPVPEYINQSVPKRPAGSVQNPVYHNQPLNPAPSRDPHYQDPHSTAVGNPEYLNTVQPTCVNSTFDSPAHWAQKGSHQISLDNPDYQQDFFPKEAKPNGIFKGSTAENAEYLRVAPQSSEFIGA

For the compound `c1ccc(-c2ccnc(Nc3ncnc4cc5c(cc34)OCCO5)n2)cc1`, the IC50 in experiment [1] is above 10 µM; in experiment [2], above 10 µM; in experiment [3] it was above 10 µM; in experiment [4], above 10 µM; against Tubulin, above 20 µM.

Consider `Cl.c1cc(Nc2ncnc3cc4c(cc23)OCCO4)cc(-c2ccco2)c1`, for which the IC50 in experiment [1] was above 10 µM; in [2], above 10 µM; in [3] it was above 10 µM; in experiment [4] it was above 10 µM; on Tubulin it was 12 µM.

At Tubulin, `c1ccc(-c2cccc(Nc3ncnc4cc5c(cc34)OCCCO5)c2)cc1` returned an IC50 of 2.3 µM. The EC50 was determined as 0.55 µM in experiment [5] and 0.66 µM with A-431.

In turn, `c1ccc(-c2cccc(Nc3ncnc4cc5c(cc34)OCCO5)c2)cc1` came in with an IC50 at Tubulin of 4 µM. Also, the EC50 in [5] came to 0.5 µM.

In the case of `COc1cc2ncnc(Nc3cccc(-c4ccccc4)c3)c2cc1OC`, the IC50 was above 10 µM in experiment [1]; above 10 µM in experiment [2]; above 10 µM in [3]; above 10 µM in [4]; above 20 µM at Tubulin.

With `COc1ccc(/C=C\c2cc(OC)c(OC)c(OC)c2)cc1O` [COMBRETASTATIN A4], the IC50 in experiment [1], in experiment [2], in [3] and in [4] was above 10 µM throughout. Moreover, the EC50 in [5] was 0.0055 µM; in experiment [6], 5 µM.

Take `Cl.c1cc(Nc2ncnc3cc4c(cc23)OCCO4)cc(-c2ccc[nH]2)c1`: the half-inhibitory concentration (IC50) in experiment [1] was above 10 µM; in experiment [2], above 10 µM; in experiment [3], above 10 µM; in experiment [4], above 10 µM; against Tubulin, 3 µM. Moreover, the EC50 in experiment [5] worked out at 4 µM; in [6] it was 3.6 µM.

For the compound `CC(=O)O[C@H]1C(=O)[C@@]2(C)[C@H]([C@H](OC(=O)c3ccccc3)[C@]3(O)C[C@H](OC(=O)[C@H](O)[C@@H](NC(=O)c4ccccc4)c4ccccc4)C(C)=C1C3(C)C)[C@]1(OC(C)=O)CO[C@@H]1C[C@@H]2O` [PACLITAXEL], the IC50 in experiment [1], in [2], in experiment [3] and in experiment [4] was above 10 µM throughout. Also, the EC50 in experiment [5] was 0.018 µM; in [6] it was 0.013 µM.

For the compound `c1ccc(-c2cccc(Nc3ncnc4cc5c(cc34)OCO5)c2)cc1`, the IC50 at Tubulin came to 1.1 µM. Further, the EC50 in [5] was determined as 0.03 µM. The outcome in [7] was Active.

`Cl.c1ccc(-c2cccc(Nc3ncnc4cc5c(cc34)OCCO5)c2)nc1`: the IC50 in [1] is above 10 µM; in experiment [2] it was above 10 µM; in experiment [3], above 10 µM; in experiment [4], above 10 µM; at Tubulin it was 3.2 µM.

With `c1ccc(-c2csc(Nc3ncnc4cc5c(cc34)OCCO5)n2)cc1`, the IC50 in experiment [1] is above 10 µM; in experiment [2], above 10 µM; in experiment [3], above 10 µM; in experiment [4], above 10 µM; against Tubulin, above 20 µM.

Consider `Cl.c1cc(Nc2ncnc3cc4c(cc23)OCCO4)cc(-c2cccs2)c1`, for which the IC50 was above 10 µM in experiment [1]; above 10 µM in [2]; above 10 µM in experiment [3]; above 10 µM in experiment [4]; 1.2 µM at Tubulin. The EC50 in experiment [5] came out at 0.01 µM; in [6] it was 0.004 µM. In addition, in [7], the result was Active.
